Results from ChEMBL document CHEMBL1141202, “Novel CCR1 antagonists with oral activity in the mouse collagen induced arthritis” (Bioorg Med Chem Lett, 2005).
Each block holds one molecule with its values, some of them ahead of it.

Key:
[1] = target: T1, C-C chemokine receptor type 1 (Mus musculus, UniProt P51675); experiment: Antagonistic activity at mouse CCR1 in CHO-K1 cells; assay type: functional, cell-based
T1 sequence (P51675 whole entry): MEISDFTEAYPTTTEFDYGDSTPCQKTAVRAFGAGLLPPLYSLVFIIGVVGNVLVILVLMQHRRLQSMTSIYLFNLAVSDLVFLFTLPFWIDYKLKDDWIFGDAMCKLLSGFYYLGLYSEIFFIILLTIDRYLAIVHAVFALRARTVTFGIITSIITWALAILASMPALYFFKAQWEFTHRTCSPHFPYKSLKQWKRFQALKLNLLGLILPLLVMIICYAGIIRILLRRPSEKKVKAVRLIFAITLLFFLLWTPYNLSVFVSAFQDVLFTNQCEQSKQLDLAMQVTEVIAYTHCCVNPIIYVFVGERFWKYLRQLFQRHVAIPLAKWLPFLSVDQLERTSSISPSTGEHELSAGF
How it was run: (§1)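 CHO-K1 cells stably transfected with human, mouse or rat CCR1; membranes used in a scintillation proximity assay with radiolabelled MIP-1α as ligand.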

[2] = target: T2, C-C chemokine receptor type 1 (Homo sapiens, UniProt P32246); experiment: Antagonistic activity at human CCR1 in CHO-K1 cells; assay type: functional, cell-based; how it was run: as §1
T2 sequence (P32246 whole entry): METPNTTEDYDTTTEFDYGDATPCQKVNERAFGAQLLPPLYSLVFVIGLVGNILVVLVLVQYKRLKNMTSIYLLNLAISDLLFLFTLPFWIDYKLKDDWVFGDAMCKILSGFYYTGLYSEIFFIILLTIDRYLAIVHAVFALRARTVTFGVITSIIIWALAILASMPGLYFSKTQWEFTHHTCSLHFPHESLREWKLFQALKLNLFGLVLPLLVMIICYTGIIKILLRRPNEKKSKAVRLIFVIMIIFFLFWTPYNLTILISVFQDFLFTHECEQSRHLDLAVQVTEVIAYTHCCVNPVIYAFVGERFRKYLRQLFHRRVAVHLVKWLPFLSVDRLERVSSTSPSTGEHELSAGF

[3] = target: T2, C-C chemokine receptor type 1; experiment: Antagonistic activity at human CCR1 by inhibition of MIP-1alpha induced calcium mobilization in THP1 cells; assay type: functional, cell-based, THP-1
How it was run: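 THP-1 cells with native CCR1 expression; preincubated with antagonist 30 min at RT, then stimulated with 3 nM MIP-1α; calcium response read as fluo-4 fluorescence.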

[4] = Half life in rat; assay type: ADME, organism-based; conditions: in vivo
[5] = AUC in rat; assay type: ADME, organism-based; conditions: plasma
Rattus norvegicus = species: Rattus norvegicus; experiment: Maximum concentration in rat; assay type: ADME, organism-based; conditions: in vivo
[6] = Oral bioavailability in rat; assay type: ADME, organism-based; conditions: in vivo
[7] = target: Beta-2 adrenergic receptor (Homo sapiens, UniProt P07550); experiment: Inhibition of human adrenergic beta-2 receptor
[8] = target: 5-hydroxytryptamine receptor 2B (Homo sapiens, UniProt P41595); experiment: Inhibition of human 5HT2B receptor
Chain of 5-hydroxytryptamine receptor 2B (P41595 whole entry): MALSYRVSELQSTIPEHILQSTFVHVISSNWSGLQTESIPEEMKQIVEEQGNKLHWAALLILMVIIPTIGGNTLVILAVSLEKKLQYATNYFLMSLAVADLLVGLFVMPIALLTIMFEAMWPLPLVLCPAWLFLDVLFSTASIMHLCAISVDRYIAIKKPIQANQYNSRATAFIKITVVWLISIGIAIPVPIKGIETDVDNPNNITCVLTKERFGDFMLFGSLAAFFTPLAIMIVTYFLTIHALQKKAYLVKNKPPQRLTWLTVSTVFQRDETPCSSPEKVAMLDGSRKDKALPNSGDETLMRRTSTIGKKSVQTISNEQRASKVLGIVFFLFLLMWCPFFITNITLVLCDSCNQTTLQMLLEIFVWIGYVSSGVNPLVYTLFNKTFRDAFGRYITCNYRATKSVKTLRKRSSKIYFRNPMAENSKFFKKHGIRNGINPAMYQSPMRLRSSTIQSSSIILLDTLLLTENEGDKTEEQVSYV

D(4) dopamine receptor = D(4) dopamine receptor (Homo sapiens, UniProt P21917); experiment: Inhibition of human dopamine receptor D4.4
Chain of D(4) dopamine receptor (P21917 whole entry): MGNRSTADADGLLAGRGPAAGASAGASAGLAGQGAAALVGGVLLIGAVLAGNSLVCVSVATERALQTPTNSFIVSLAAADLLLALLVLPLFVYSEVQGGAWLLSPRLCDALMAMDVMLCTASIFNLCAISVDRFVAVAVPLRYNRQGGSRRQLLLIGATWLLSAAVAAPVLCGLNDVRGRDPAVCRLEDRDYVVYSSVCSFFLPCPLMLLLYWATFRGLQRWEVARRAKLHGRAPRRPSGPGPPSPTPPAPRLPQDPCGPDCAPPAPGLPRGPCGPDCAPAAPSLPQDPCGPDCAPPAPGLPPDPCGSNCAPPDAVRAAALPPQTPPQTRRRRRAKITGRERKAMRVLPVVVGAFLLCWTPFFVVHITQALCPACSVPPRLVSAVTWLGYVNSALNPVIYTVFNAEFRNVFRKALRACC

[9] = target: 5-hydroxytryptamine receptor 2A (Homo sapiens, UniProt P28223); experiment: Inhibition of human 5HT2A receptor
Chain of 5-hydroxytryptamine receptor 2A (P28223 whole entry): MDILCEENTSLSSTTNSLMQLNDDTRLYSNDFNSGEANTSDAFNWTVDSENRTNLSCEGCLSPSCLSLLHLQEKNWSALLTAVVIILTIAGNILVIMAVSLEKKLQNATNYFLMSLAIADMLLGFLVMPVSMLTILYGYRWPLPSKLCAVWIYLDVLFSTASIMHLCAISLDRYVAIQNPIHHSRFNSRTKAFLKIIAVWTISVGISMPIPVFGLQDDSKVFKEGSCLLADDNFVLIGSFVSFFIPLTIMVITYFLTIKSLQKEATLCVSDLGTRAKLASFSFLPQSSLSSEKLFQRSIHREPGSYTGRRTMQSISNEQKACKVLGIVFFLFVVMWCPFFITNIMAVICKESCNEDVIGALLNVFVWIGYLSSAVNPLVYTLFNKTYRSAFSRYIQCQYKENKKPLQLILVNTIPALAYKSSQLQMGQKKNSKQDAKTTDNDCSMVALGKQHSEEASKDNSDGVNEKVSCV

[10] = target: Alpha-2B adrenergic receptor (Homo sapiens, UniProt P18089); experiment: Inhibition of human adrenergic alpha-2B receptor
D(1A) dopamine receptor = D(1A) dopamine receptor (Homo sapiens, UniProt P21728); experiment: Inhibition of human dopamine receptor D1
[11] = target: 5-hydroxytryptamine receptor 6 (Homo sapiens, UniProt P50406); experiment: Inhibition of human 5HT6 receptor
D(3) dopamine receptor = D(3) dopamine receptor (Homo sapiens, UniProt P35462); experiment: Inhibition of human dopamine receptor D3
[12] = target: 5-hydroxytryptamine receptor 1B (Homo sapiens, UniProt P28222); experiment: Inhibition of human 5HT1B receptor
[13] = target: C-C chemokine receptor type 5 (Mus musculus, UniProt P51682); experiment: Inhibition of mouse CCR5
Chain of C-C chemokine receptor type 5 (P51682 whole entry): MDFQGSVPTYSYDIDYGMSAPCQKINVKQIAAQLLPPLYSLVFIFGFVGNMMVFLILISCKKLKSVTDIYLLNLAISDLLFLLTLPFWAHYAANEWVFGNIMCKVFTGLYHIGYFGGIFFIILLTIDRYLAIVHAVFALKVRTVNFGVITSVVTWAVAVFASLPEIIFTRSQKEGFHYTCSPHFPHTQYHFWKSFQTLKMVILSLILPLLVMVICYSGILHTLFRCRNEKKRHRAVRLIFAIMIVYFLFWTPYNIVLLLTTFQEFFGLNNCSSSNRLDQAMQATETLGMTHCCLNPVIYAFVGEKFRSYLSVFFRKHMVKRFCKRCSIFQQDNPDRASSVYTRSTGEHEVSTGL

[14] = target: Beta-1 adrenergic receptor (Homo sapiens, UniProt P08588); experiment: Inhibition of human adrenergic beta-1 receptor
[15] = target: Serotonin 3 (5-HT3) receptor; experiment: Inhibition of human 5HT3 receptor; assay type: protein-complex assay
[16] = target: Alpha-2C adrenergic receptor (Homo sapiens, UniProt P18825); experiment: Inhibition of human adrenergic alpha-2C receptor
[17] = target: C-C chemokine receptor type 2 (Homo sapiens, UniProt P41597); experiment: Inhibition of human CCR2b
Mu-type opioid receptor = Mu-type opioid receptor (Homo sapiens, UniProt P35372); experiment: Inhibition of human mu opioid receptor
[18] = target: 5-hydroxytryptamine receptor 7 (Homo sapiens, UniProt P34969); experiment: Inhibition of human 5HT7 receptor
[19] = target: Adrenergic receptor alpha-1 (Homo sapiens, UniProt P35348+P25100+P35368); experiment: Inhibition of human adrenergic alpha-1 receptor; assay type: protein assay
[20] = target: C-C chemokine receptor type 3 (Homo sapiens, UniProt P51677); experiment: Inhibition of human CCR3
Chain of C-C chemokine receptor type 3 (P51677 whole entry): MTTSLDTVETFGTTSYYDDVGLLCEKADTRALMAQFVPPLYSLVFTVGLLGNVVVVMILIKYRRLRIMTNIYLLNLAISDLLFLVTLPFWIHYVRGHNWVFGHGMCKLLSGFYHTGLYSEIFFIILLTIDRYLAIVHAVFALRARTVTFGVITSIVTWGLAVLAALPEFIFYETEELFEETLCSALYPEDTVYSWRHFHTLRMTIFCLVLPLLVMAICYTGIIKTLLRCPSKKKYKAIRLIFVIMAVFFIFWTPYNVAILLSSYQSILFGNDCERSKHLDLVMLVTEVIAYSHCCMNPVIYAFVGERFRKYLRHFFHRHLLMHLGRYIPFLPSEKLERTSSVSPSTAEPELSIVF

[21] = target: Muscarinic acetylcholine receptor M4 (Homo sapiens, UniProt P08173); experiment: Inhibition of human muscarinic receptor M4
[22] = target: Muscarinic acetylcholine receptor M3 (Homo sapiens, UniProt P20309); experiment: Inhibition of human muscarinic receptor M3
Chain of Muscarinic acetylcholine receptor M3 (P20309 whole entry): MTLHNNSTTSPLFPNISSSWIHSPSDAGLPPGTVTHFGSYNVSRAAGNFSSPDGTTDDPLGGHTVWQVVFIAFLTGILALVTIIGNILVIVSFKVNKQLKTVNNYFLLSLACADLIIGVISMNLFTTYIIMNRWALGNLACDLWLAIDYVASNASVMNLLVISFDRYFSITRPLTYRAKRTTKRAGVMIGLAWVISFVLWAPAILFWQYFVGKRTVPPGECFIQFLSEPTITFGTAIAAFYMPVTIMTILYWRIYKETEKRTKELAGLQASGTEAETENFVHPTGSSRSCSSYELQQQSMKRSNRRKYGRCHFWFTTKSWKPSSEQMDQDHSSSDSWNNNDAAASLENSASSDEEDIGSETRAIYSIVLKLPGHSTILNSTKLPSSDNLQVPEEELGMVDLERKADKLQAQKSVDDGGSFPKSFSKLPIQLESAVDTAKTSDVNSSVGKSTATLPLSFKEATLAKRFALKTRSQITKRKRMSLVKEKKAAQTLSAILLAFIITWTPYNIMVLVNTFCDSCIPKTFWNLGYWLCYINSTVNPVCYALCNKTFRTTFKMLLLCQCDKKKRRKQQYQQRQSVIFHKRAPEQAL

D(2) dopamine receptor = D(2) dopamine receptor (Homo sapiens, UniProt P14416); experiment: Inhibition of human dopamine receptor D2
[23] = target: Muscarinic acetylcholine receptor M5 (Homo sapiens, UniProt P08912); experiment: Inhibition of human muscarinic receptor M5
Chain of Muscarinic acetylcholine receptor M5 (P08912 whole entry): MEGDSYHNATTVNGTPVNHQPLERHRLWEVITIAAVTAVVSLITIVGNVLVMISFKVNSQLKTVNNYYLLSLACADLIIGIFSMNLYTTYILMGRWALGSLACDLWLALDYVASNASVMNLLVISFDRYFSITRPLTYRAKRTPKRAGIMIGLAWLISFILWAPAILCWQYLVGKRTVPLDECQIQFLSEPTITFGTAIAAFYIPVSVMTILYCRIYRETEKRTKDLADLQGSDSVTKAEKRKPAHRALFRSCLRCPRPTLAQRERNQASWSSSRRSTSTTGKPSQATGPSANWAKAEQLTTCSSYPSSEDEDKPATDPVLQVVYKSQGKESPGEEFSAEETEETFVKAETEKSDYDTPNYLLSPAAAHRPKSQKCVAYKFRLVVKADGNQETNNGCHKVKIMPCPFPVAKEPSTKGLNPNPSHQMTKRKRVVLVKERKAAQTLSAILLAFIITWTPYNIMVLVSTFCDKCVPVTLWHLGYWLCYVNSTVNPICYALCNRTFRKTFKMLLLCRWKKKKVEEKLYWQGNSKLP

[24] = target: 5-hydroxytryptamine receptor 1A (Homo sapiens, UniProt P08908); experiment: Inhibition of human 5HT1A receptor
Chain of 5-hydroxytryptamine receptor 1A (P08908 whole entry): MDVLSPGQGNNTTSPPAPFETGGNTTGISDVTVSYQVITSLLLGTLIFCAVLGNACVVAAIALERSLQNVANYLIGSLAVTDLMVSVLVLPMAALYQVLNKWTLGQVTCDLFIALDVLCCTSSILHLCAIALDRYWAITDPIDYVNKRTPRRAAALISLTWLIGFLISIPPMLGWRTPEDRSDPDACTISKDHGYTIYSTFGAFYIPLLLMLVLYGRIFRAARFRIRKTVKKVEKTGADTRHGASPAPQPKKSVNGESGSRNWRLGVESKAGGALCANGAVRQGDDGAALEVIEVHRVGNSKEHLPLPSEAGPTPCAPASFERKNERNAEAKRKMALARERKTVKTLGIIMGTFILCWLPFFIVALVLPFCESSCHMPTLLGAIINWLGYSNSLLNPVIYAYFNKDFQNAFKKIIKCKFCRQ

[25] = target: Muscarinic acetylcholine receptor M1 (Homo sapiens, UniProt P11229); experiment: Inhibition of human muscarinic receptor M1
[26] = target: Muscarinic acetylcholine receptor M2 (Homo sapiens, UniProt P08172); experiment: Inhibition of human muscarinic receptor M2
Chain of Muscarinic acetylcholine receptor M2 (P08172 whole entry): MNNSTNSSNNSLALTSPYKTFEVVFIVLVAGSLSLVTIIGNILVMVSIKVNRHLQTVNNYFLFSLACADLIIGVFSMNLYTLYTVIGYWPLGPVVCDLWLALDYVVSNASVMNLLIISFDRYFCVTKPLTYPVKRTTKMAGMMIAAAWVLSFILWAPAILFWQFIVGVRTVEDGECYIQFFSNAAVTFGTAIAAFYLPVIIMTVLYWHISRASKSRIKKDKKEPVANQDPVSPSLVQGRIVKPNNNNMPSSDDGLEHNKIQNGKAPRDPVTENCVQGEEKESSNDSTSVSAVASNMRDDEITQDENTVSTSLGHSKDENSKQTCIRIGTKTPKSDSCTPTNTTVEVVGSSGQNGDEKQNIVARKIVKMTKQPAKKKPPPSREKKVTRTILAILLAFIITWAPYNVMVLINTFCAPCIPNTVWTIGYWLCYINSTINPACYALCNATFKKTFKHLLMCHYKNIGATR

[27] = target: C-C chemokine receptor type 6 (Homo sapiens, UniProt P51684); experiment: Inhibition of human CCR6
Chain of C-C chemokine receptor type 6 (P51684 whole entry): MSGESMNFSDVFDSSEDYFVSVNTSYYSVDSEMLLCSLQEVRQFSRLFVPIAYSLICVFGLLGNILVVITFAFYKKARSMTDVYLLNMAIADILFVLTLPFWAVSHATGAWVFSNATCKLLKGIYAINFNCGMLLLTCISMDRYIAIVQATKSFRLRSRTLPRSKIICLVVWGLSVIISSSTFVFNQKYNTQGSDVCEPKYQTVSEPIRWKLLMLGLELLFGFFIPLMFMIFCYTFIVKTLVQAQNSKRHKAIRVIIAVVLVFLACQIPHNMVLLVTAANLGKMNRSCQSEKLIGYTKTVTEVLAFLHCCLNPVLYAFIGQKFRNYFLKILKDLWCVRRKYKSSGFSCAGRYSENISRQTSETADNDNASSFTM

[28] = target: Delta-type opioid receptor (Homo sapiens, UniProt P41143); experiment: Inhibition of human delta opioid receptor
Chain of Delta-type opioid receptor (P41143 whole entry): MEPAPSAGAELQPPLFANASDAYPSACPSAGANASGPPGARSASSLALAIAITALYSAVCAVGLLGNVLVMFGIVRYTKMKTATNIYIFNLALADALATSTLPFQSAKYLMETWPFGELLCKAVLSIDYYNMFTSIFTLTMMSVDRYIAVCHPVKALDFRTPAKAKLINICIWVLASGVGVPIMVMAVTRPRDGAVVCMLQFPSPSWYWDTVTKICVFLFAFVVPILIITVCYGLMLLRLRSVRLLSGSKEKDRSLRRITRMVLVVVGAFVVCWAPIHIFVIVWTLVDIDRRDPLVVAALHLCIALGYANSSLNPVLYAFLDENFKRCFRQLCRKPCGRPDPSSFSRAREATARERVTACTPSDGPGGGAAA

[29] = target: Alpha-2A adrenergic receptor (Homo sapiens, UniProt P08913); experiment: Inhibition of human adrenergic alpha-2A receptor
[30] = target: 5-hydroxytryptamine receptor 2C (Homo sapiens, UniProt P28335); experiment: Inhibition of human 5HT2C receptor
[31] = target: Kappa-type opioid receptor (Homo sapiens, UniProt P41145); experiment: Inhibition of human kappa opioid receptor

SMILES: CC(=O)Nc1cc2ncccc2cc1/C=C/C(=O)N1C2CCC1CN(Cc1ccc(F)cc1)C2
IC50 [1]: 50 nM
IC50 [2]: 150 nM

SMILES: CC(=O)Nc1cc2ccccc2cc1/C=C/C(=O)N1CCN(Cc2ccc(F)cc2)C[C@H]1C
IC50 [1]: 500 nM
IC50 [3]: 13 nM
IC50 [2]: 80 nM

SMILES: COc1cc(/C=C/C(=O)N2CCN(Cc3ccc(F)cc3)C[C@H]2C)c(NC(C)=O)cc1Cl
half-life [4]: 4.1 h
AUC [5]: 750 ng·h/mL
Cmax (Rattus norvegicus): 396 nM
bioavailability [6]: 100%

SMILES: CC(=O)Nc1cc2ncccc2cc1/C=C/C(=O)N1CCN(Cc2ccc(F)cc2)C[C@H]1C
IC50 [1]: 1000 nM
IC50 [3]: 20 nM
IC50 [2]: 30 nM

SMILES: CN(C)CC(=O)Nc1cc(Cl)ccc1/C=C/C(=O)N1C2CCC1CN(Cc1ccc(F)cc1)C2
IC50 [1]: 40 nM
half-life [4]: 2.92 h
IC50 [3]: 9 nM
AUC [5]: 1070 ng·h/mL
IC50 [2]: 30 nM
Cmax (Rattus norvegicus): 407 nM
bioavailability [6]: 77%

SMILES: COc1cc2c(cc1Cl)NC(=O)NC2CC(=O)N1CCN(Cc2ccc(F)cc2)C[C@H]1C (stereo partly drawn)
IC50 [2]: 800 nM

SMILES: C[C@@H]1CN(Cc2ccc(F)cc2)CCN1C(=O)COc1ccc(Cl)cc1NC(N)=O.Cl [BX 471]
half-life [4]: 1.9 h
AUC [5]: 139 ng·h/mL
Cmax (Rattus norvegicus): 400 nM
bioavailability [6]: 100%

SMILES: CC(=O)Nc1cc(Cl)ccc1CCC(=O)N1CCN(Cc2ccc(F)cc2)C[C@H]1C
IC50 [2]: 360 nM

The next lines start with the values.

IC50 [2]: 1700 nM
SMILES: CC(=O)Nc1cc(Cl)ccc1/C=C/C(=O)N1C[C@H]2C[C@@H]1CN2Cc1ccc(F)cc1

half-life [4]: 11 h
AUC [5]: 487 ng·h/mL
Cmax (Rattus norvegicus): 934 nM
bioavailability [6]: 90%
SMILES: C[C@@H]1CN(Cc2ccc(F)cc2)CCN1C(=O)/C=C/c1ccc(Cl)cc1NC(N)=O

IC50 [2]: 1600 nM
SMILES: CC(=O)Nc1cc(Cl)ccc1/C=C/C(=O)N1CCCN(Cc2ccc(F)cc2)C[C@H]1C

IC50 [7]: > 1000 nM
IC50 [8]: > 1000 nM
half-life [4]: 16.5 h
IC50 (D(4) dopamine receptor): > 1000 nM
IC50 [9]: > 1000 nM
IC50 [10]: > 1000 nM
IC50 (D(1A) dopamine receptor): > 1000 nM
IC50 [11]: > 1000 nM
IC50 (D(3) dopamine receptor): > 1000 nM
AUC [5]: 784 ng·h/mL
IC50 [12]: > 1000 nM
IC50 [13]: > 10000 nM
IC50 [14]: > 1000 nM
IC50 [15]: > 1000 nM
IC50 [16]: > 1000 nM
IC50 [17]: > 10000 nM
IC50 (Mu-type opioid receptor): > 1000 nM
IC50 [18]: > 1000 nM
IC50 [19]: > 1000 nM
IC50 [20]: > 10000 nM
Cmax (Rattus norvegicus): 850 nM
IC50 [21]: > 1000 nM
IC50 [22]: > 1000 nM
IC50 (D(2) dopamine receptor): > 1000 nM
IC50 [23]: > 1000 nM
IC50 [24]: > 1000 nM
IC50 [25]: > 1000 nM
IC50 [26]: > 1000 nM
bioavailability [6]: 95%
IC50 [27]: > 100000 nM
IC50 [28]: > 1000 nM
IC50 [29]: > 1000 nM
IC50 [30]: > 1000 nM
IC50 [31]: > 1000 nM
SMILES: CC(=O)Nc1cc(Cl)ccc1/C=C/C(=O)N1CCN(Cc2ccc(F)cc2)C[C@H]1C

IC50 [2]: 200 nM
SMILES: CC(=O)Nc1cc(Cl)ccc1/C=C/C(=O)N1C2CCC1CN(Cc1ccc(F)cc1)C2

IC50 [1]: 4 nM
half-life [4]: 5.1 h
AUC [5]: 158 ng·h/mL
IC50 [2]: 7 nM
Cmax (Rattus norvegicus): 80 nM
bioavailability [6]: 83%
SMILES: COc1cc(/C=C/C(=O)N2C3CCC2CN(Cc2ccc(F)cc2)C3)c(NC(C)=O)cc1Cl

IC50 [2]: 300 nM
SMILES: CC(=O)Nc1cc(Cl)ccc1/C=C/C(=O)N1CC2CCC(C1)N2Cc1ccc(F)cc1
